Test results published in ChEMBL document CHEMBL4219101, “Discovery of 18β-glycyrrhetinic acid conjugated aminobenzothiazole derivatives as Hsp90-Cdc37 interaction disruptors that inhibit cell migration and reverse drug resistance” (Bioorg Med Chem, 2018).

Key:
[1] = tested on: HepG2; experiment: Antiproliferative activity against human HepG2 cells after 48 hrs by MTT assay; assay type: functional, cell-based; settings: HepG2, 48 h
In short: (§1)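 Cells in log phase seeded at about 1.0 × 10^5 cells/mL in 96-well plates, left 12 h at 37 °C, 5% CO2. Compounds dissolved in DMSO, added at 2.5, 5, 10, 20 and 50 µM, 48 h exposure. Absorbance read at 570/630 nm dual wavelength. Survival expressed relative to negative control. IC50 by Bliss method (n = 5), tests done in triplicate.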

[2] = tested on: MCF7; experiment: Antiproliferative activity against human MCF7 cells after 48 hrs by MTT assay; assay type: functional, cell-based; settings: MCF7, 48 h; in short: as §1
[3] = tested on: HCT-116; experiment: Antiproliferative activity against human HCT116 cells after 48 hrs by MTT assay; assay type: functional, cell-based; settings: HCT-116, 48 h; in short: as §1
[4] = tested on: A549; experiment: Antiproliferative activity against human A549 cells after 48 hrs by MTT assay; assay type: functional, cell-based; settings: A549, 48 h; in short: as §1
[5] = Inhibition of His-tagged full-length Hsp90 (unknown origin)/GST-tagged Cdc37M (unknown origin) interaction after 1 hr by HTRF assay; set-up: species or system Homo sapiens
In short: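 TR-FRET in PBS containing 400 mM KF, pH 7.3. His-tagged full-length Hsp90 and GST-Cdc37M, each 250 nM final, incubated with compound for 1 h at 37 °C. Anti-GST-Cryptate and anti-6His-XL665 then added for a further 0.5 h at 37 °C. Excitation 320 nm, emission 665/620 nm, reported as ratio ×10,000. Negative and blank controls run in each assay.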

Structure (SMILES)	IC50 [1] [µM]	IC50 [2] [µM]	IC50 [3] [µM]	IC50 [4] [µM]	IC50 [5] [µM]
CCOC(=O)[C@@]1(C)CC[C@]2(C)CC[C@]3(C)C(=CC(=O)[C@@H]4[C@@]5(C)CC[C@H](OC(=O)CCC(=O)Nc6nc7ccc(OC)cc7s6)C(C)(C)[C@@H]5CC[C@]43C)[C@@H]2C1	20.4	18.5	21.3	15.5	8.24
CC1(C)[C@@H](O)CC[C@]2(C)[C@H]3C(=O)C=C4[C@@H]5C[C@@](C)(C(=O)Nc6nc7c(Br)cccc7s6)CC[C@]5(C)CC[C@@]4(C)[C@]3(C)CC[C@@H]12	> 100	> 100	> 100	> 100	> 100
CCOC(=O)[C@@]1(C)CC[C@]2(C)CC[C@]3(C)C(=CC(=O)[C@@H]4[C@@]5(C)CC[C@H](OC(=O)CCC(=O)Nc6nc7ccc(C)cc7s6)C(C)(C)[C@@H]5CC[C@]43C)[C@@H]2C1	27.5	22.5	23.6	19.1	14.9
CC(=O)O[C@H]1CC[C@]2(C)[C@H]3C(=O)C=C4[C@@H]5C[C@@](C)(C(=O)Nc6nc7c(Br)cccc7s6)CC[C@]5(C)CC[C@@]4(C)[C@]3(C)CC[C@H]2C1(C)C	> 100	> 100	> 100	> 100	> 100
CC(=O)O[C@H]1CC[C@]2(C)[C@H]3C(=O)C=C4[C@@H]5C[C@@](C)(C(=O)Nc6nc7c(Cl)cccc7s6)CC[C@]5(C)CC[C@@]4(C)[C@]3(C)CC[C@H]2C1(C)C	> 100	> 100	> 100	> 100	> 100
COc1cccc2sc(NC(=O)[C@@]3(C)CC[C@]4(C)CC[C@]5(C)C(=CC(=O)[C@@H]6[C@@]7(C)CC[C@H](O)C(C)(C)[C@@H]7CC[C@]65C)[C@@H]4C3)nc12	86.3	74.5	74.7	76	> 100
CC(=O)O[C@H]1CC[C@]2(C)[C@H]3C(=O)C=C4[C@@H]5C[C@@](C)(C(=O)Nc6nc7ccc(Br)cc7s6)CC[C@]5(C)CC[C@@]4(C)[C@]3(C)CC[C@H]2C1(C)C	86	78.1	76.8	69.7	81.9
Cc1ccc2nc(NC(=O)[C@@]3(C)CC[C@]4(C)CC[C@]5(C)C(=CC(=O)[C@@H]6[C@@]7(C)CC[C@H](O)C(C)(C)[C@@H]7CC[C@]65C)[C@@H]4C3)sc2c1	27.6	23.2	18.7	22.4	83.2
O=c1[nH]cc(F)c(=O)[nH]1 [FLUOROURACIL]	23.6	15.8	17.2	19.5	–
CC1(C)[C@@H](O)CC[C@]2(C)[C@H]3C(=O)C=C4[C@@H]5C[C@@](C)(C(=O)Nc6nc7ccccc7s6)CC[C@]5(C)CC[C@@]4(C)[C@]3(C)CC[C@@H]12	88	71.4	80.7	75.4	89.5
CCOC(=O)[C@@]1(C)CC[C@]2(C)CC[C@]3(C)C(=CC(=O)[C@@H]4[C@@]5(C)CC[C@H](OC(=O)CCC(=O)Nc6nc7ccc(Br)cc7s6)C(C)(C)[C@@H]5CC[C@]43C)[C@@H]2C1	19	16.1	15.9	14.2	5.07
COc1ccc2nc(NC(=O)[C@@]3(C)CC[C@]4(C)CC[C@]5(C)C(=CC(=O)[C@@H]6[C@@]7(C)CC[C@H](OC(C)=O)C(C)(C)[C@@H]7CC[C@]65C)[C@@H]4C3)sc2c1	85.6	81.2	> 100	75.5	90.1
CC1(C)[C@@H](O)CC[C@]2(C)[C@H]3C(=O)C=C4[C@@H]5C[C@@](C)(C(=O)Nc6nc7ccc(Br)cc7s6)CC[C@]5(C)CC[C@@]4(C)[C@]3(C)CC[C@@H]12	39.5	33.8	37.4	33.4	41.3
CC(=O)O[C@H]1CC[C@]2(C)[C@H]3C(=O)C=C4[C@@H]5C[C@@](C)(C(=O)Nc6nc7c(C)cccc7s6)CC[C@]5(C)CC[C@@]4(C)[C@]3(C)CC[C@H]2C1(C)C	> 100	> 100	> 100	> 100	> 100
CCOC(=O)[C@@]1(C)CC[C@]2(C)CC[C@]3(C)C(=CC(=O)[C@@H]4[C@@]5(C)CC[C@H](OC(=O)CCC(=O)Nc6nc7c(C)cccc7s6)C(C)(C)[C@@H]5CC[C@]43C)[C@@H]2C1	31.8	26.5	26.3	22.8	21.9
CC1(C)[C@@H](O)CC[C@]2(C)[C@H]3C(=O)C=C4[C@@H]5C[C@@](C)(C(=O)Nc6nc7ccc(Cl)cc7s6)CC[C@]5(C)CC[C@@]4(C)[C@]3(C)CC[C@@H]12	21.8	16.5	16.3	22.8	36.9
CC(=O)O[C@H]1CC[C@]2(C)[C@H]3C(=O)C=C4[C@@H]5C[C@@](C)(C(=O)Nc6nc7c(F)cccc7s6)CC[C@]5(C)CC[C@@]4(C)[C@]3(C)CC[C@H]2C1(C)C	> 100	> 100	> 100	> 100	> 100
CC1(C)[C@@H](O)CC[C@]2(C)[C@H]3C(=O)C=C4[C@@H]5C[C@@](C)(C(=O)Nc6nc7ccc(F)cc7s6)CC[C@]5(C)CC[C@@]4(C)[C@]3(C)CC[C@@H]12	36.4	31.1	31.5	32.2	32.3
CC1=C(O)C(=O)C=C2C1=CC=C1[C@@]2(C)CC[C@@]2(C)[C@@H]3C[C@](C)(C(=O)O)CC[C@]3(C)CC[C@]12C [CELASTROL]	6.17	6.84	5.26	6.59	6.22
Cc1cccc2sc(NC(=O)[C@@]3(C)CC[C@]4(C)CC[C@]5(C)C(=CC(=O)[C@@H]6[C@@]7(C)CC[C@H](O)C(C)(C)[C@@H]7CC[C@]65C)[C@@H]4C3)nc12	> 100	> 100	> 100	> 100	> 100
CC(=O)O[C@H]1CC[C@]2(C)[C@H]3C(=O)C=C4[C@@H]5C[C@@](C)(C(=O)Nc6nc7ccccc7s6)CC[C@]5(C)CC[C@@]4(C)[C@]3(C)CC[C@H]2C1(C)C	> 100	> 100	> 100	> 100	> 100
CCOC(=O)[C@@]1(C)CC[C@]2(C)CC[C@]3(C)C(=CC(=O)[C@@H]4[C@@]5(C)CC[C@H](OC(=O)CCC(=O)Nc6nc7c(OC)cccc7s6)C(C)(C)[C@@H]5CC[C@]43C)[C@@H]2C1	21.9	20.1	23.1	16.4	10.4
CC(=O)O[C@H]1CC[C@]2(C)[C@H]3C(=O)C=C4[C@@H]5C[C@@](C)(C(=O)Nc6nc7ccc(F)cc7s6)CC[C@]5(C)CC[C@@]4(C)[C@]3(C)CC[C@H]2C1(C)C	65.6	71.2	> 100	85.5	54.3
COc1cccc2sc(NC(=O)[C@@]3(C)CC[C@]4(C)CC[C@]5(C)C(=CC(=O)[C@@H]6[C@@]7(C)CC[C@H](OC(C)=O)C(C)(C)[C@@H]7CC[C@]65C)[C@@H]4C3)nc12	> 100	> 100	> 100	> 100	> 100
CC1(C)[C@@H](O)CC[C@]2(C)[C@H]3C(=O)C=C4[C@@H]5C[C@@](C)(C(=O)O)CC[C@]5(C)CC[C@@]4(C)[C@]3(C)CC[C@@H]12 [ENOXOLONE]	94.5	74.8	91.2	84.2	78.4
CCOC(=O)[C@@]1(C)CC[C@]2(C)CC[C@]3(C)C(=CC(=O)[C@@H]4[C@@]5(C)CC[C@H](OC(=O)CCC(=O)Nc6nc7c(Br)cccc7s6)C(C)(C)[C@@H]5CC[C@]43C)[C@@H]2C1	29.9	24.4	26.8	20.7	15.3
COc1ccc2nc(NC(=O)[C@@]3(C)CC[C@]4(C)CC[C@]5(C)C(=CC(=O)[C@@H]6[C@@]7(C)CC[C@H](O)C(C)(C)[C@@H]7CC[C@]65C)[C@@H]4C3)sc2c1	60.1	52.7	54.2	51.1	62.4
CC(=O)O[C@H]1CC[C@]2(C)[C@H]3C(=O)C=C4[C@@H]5C[C@@](C)(C(=O)Nc6nc7ccc(Cl)cc7s6)CC[C@]5(C)CC[C@@]4(C)[C@]3(C)CC[C@H]2C1(C)C	73.1	66.7	68.5	62.6	77.6
CC1(C)[C@@H](O)CC[C@]2(C)[C@H]3C(=O)C=C4[C@@H]5C[C@@](C)(C(=O)Nc6nc7c(Cl)cccc7s6)CC[C@]5(C)CC[C@@]4(C)[C@]3(C)CC[C@@H]12	69.6	71.2	> 100	75.4	65.6
